From ChEMBL document CHEMBL3763091, “Design, synthesis, and docking studies of afatinib analogs bearing cinnamamide moiety as potent EGFR inhibitors” (Bioorg Med Chem, 2016)
pIC50: −log10 of the molar value. One block for each molecule: values may come before it.

Assays:
A549 = assay: Cytotoxicity against human A549 cells after 72 hrs by MTT assay; type: functional, cell-based; settings: for IC50: a549; for pIC50: Homo sapiens, A549, 72 h, read-out: IC50
Summary of the method: (§1)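 Cells were grown in MEM with 10% FBS. About 4 × 10³ cells per well were seeded and held 24 h at 37 °C in 5% CO₂, then exposed to compound at the indicated final concentrations for 72 h. MTT was added at 5 µg/mL final for 4 h at 37 °C, and formazan was dissolved in DMSO. Absorbance was read at 492 nm against 630 nm reference. Each compound was tested three times per line, and IC₅₀ values were averaged.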

[1] = Cytotoxicity against human PC3 cells after 72 hrs by MTT assay; type: functional, cell-based, PC-3; settings: for IC50: pc-3; for pIC50: Homo sapiens, PC-3, 72 h, read-out: IC50; summary of the method: as §1
MCF7 = assay: Cytotoxicity against human MCF7 cells after 72 hrs by MTT assay; type: functional, cell-based; settings: for pIC50: Homo sapiens, MCF7, 72 h, read-out: IC50; for IC50: mcf7; summary of the method: as §1
HeLa = assay: Cytotoxicity against human HeLa cells after 72 hrs by MTT assay; type: functional, cell-based; summary of the method: as §1
[2] = biological target: Epidermal growth factor receptor (Homo sapiens, UniProt P00533); assay: Inhibition of EGFR (unknown origin) using FAM-labeled peptide as substrate preincubated for 10 mins followed by addition of substrate by mobility shift assay
[3] = biological target: Vascular endothelial growth factor receptor 2 (Homo sapiens, UniProt P35968); assay: Inhibition of VEGFR2 (unknown origin) using FAM-labeled peptide as substrate preincubated for 10 mins followed by addition of substrate by mobility shift assay
Summary of the method: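 Mobility-shift kinase assay. Compounds were serially diluted in 100% DMSO and combined with enzyme for 10 min at room temperature. FAM-labeled peptide plus ATP was then added and incubated at 28 °C. The reaction was stopped with EDTA-containing buffer. Conversion was read on Caliper, and % inhibition = (max − conversion)/(max − min) × 100. IC₅₀ was averaged from at least two experiments.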

[4] = Cytotoxicity against human NSCLC cells; type: functional, cell-based

Vascular endothelial growth factor receptor 2, sequence (P35968 whole entry): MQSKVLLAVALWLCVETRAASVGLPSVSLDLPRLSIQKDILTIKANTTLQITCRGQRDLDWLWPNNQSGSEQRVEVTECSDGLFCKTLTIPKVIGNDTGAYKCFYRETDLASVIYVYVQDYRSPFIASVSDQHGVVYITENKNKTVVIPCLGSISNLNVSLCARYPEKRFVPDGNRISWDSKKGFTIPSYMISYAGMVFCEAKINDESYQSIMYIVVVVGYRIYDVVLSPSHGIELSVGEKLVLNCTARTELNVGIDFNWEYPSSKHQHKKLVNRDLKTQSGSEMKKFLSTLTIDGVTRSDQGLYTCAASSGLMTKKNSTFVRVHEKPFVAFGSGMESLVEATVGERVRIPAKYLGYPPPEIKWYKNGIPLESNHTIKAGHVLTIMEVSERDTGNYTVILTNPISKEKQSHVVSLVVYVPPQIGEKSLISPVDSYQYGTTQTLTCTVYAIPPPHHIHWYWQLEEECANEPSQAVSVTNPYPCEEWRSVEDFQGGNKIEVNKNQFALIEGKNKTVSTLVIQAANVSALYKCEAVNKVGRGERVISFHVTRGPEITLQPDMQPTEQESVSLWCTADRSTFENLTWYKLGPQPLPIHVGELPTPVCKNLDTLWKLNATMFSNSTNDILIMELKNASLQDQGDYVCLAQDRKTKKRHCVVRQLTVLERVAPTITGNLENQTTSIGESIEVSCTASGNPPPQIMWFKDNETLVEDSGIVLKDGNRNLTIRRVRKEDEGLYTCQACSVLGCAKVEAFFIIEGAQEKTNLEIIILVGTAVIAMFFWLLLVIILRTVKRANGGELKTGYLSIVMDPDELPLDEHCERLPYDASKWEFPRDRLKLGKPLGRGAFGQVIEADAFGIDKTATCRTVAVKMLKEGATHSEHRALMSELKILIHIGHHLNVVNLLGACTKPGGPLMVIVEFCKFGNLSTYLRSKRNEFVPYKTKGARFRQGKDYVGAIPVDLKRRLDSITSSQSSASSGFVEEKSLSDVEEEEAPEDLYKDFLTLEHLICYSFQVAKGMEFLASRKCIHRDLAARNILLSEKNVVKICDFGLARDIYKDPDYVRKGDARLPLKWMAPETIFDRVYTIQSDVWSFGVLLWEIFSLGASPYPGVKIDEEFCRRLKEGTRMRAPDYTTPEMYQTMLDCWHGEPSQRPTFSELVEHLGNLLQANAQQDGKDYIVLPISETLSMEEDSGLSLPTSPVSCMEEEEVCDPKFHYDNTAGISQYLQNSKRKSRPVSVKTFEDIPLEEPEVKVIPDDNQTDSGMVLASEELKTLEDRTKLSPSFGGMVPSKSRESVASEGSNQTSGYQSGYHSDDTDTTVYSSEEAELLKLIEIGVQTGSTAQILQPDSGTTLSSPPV
Epidermal growth factor receptor, sequence (P00533 whole entry): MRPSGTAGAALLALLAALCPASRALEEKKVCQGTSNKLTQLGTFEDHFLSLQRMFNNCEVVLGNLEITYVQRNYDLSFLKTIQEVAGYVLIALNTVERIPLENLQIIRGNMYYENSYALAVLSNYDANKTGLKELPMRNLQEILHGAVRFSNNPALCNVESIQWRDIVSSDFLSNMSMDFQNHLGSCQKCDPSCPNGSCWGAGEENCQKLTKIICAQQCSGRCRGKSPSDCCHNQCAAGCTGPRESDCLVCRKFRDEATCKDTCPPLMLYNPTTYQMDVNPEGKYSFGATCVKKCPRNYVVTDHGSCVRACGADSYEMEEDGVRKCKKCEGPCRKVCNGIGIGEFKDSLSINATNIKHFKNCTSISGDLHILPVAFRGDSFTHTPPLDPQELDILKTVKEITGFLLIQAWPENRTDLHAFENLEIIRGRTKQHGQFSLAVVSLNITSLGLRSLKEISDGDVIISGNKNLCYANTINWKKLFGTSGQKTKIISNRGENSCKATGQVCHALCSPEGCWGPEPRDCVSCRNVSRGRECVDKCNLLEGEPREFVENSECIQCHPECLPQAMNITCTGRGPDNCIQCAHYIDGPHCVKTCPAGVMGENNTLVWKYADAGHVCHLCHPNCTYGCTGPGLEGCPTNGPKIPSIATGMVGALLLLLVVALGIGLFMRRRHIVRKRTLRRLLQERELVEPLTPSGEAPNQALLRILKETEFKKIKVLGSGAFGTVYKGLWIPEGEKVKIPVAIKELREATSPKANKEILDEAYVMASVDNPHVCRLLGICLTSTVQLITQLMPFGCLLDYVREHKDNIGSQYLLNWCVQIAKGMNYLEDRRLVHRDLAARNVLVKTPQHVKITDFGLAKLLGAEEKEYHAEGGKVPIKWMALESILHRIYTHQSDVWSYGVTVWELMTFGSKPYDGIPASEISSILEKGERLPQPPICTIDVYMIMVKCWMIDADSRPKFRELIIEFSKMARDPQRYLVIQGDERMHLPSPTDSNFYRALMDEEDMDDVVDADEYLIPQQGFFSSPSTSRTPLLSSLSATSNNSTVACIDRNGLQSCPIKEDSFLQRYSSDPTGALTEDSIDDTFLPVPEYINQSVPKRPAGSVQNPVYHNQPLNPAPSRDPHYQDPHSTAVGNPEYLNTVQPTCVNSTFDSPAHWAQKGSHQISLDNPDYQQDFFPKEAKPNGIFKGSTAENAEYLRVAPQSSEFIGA

SMILES: COc1cc(/C=C/C(=O)Nc2cc3c(Nc4ccc(F)c(Cl)c4)ncnc3cc2OC)cc(OC)c1
- IC50 (A549): Not Active
- IC50 [1]: Not Active
- pIC50 (MCF7): 4.42

SMILES: O=C(/C=C/c1ccc(Br)cc1)Nc1cc2c(Nc3ccc(F)c(Cl)c3)ncnc2cc1O[C@H]1CCOC1
- pIC50 (A549): 4.45
- pIC50 [1]: 4.55
- pIC50 (MCF7): 4.49
- pIC50 (HeLa): 4.56

SMILES: COc1ccc(/C=C/C(=O)Nc2cc3c(Nc4ccc(F)c(Cl)c4)ncnc3cc2OC)c(OC)c1
- pIC50 (A549): 4.48
- pIC50 [1]: 4.41
- pIC50 (MCF7): 4.44

SMILES: COc1cc(/C=C/C(=O)Nc2cc3c(Nc4ccc(F)c(Cl)c4)ncnc3cc2O[C@H]2CCOC2)cc(OC)c1
- pIC50 (A549): 4.97
- pIC50 [1]: 4.59
- pIC50 (MCF7): 4.52
- pIC50 (HeLa): 4.47

SMILES: COc1ccc(/C=C/C(=O)Nc2cc3c(Nc4ccc(F)c(Cl)c4)ncnc3cc2OC)cc1
- IC50 (A549): Not Active
- IC50 [1]: Not Active
- IC50 (MCF7): Not Active

SMILES: COc1cc2ncnc(Nc3ccc(F)c(Cl)c3)c2cc1NC(=O)/C=C/c1ccc(F)cc1Cl
- IC50 (A549): Not Active
- pIC50 [1]: 4.49
- IC50 (MCF7): Not Active

- pIC50 [2]: 8.44
- pIC50 [3]: 6.32
SMILES: COc1ccc(/C=C/C(=O)Nc2cc3c(Nc4ccc(F)c(Cl)c4)ncnc3cc2O[C@H]2CCOC2)c(OC)c1OC
- pIC50 (A549): 7.15
- pIC50 [1]: 5.12
- pIC50 (MCF7): 5.33
- pIC50 (HeLa): 5.32

SMILES: COc1ccc(/C=C/C(=O)Nc2cc3c(Nc4ccc(F)c(Cl)c4)ncnc3cc2O[C@H]2CCOC2)c(OC)c1
- pIC50 (A549): 5.03
- pIC50 [1]: 5.56
- pIC50 (MCF7): 4.54
- pIC50 (HeLa): 4.58

SMILES: COc1cc2ncnc(Nc3ccc(F)c(Cl)c3)c2cc1NC(=O)/C=C/c1ccccc1[N+](=O)[O-]
- pIC50 (A549): 4.48
- pIC50 [1]: 4.85
- pIC50 (MCF7): 4.44

SMILES: COc1ccc(OC)c(/C=C/C(=O)Nc2cc3c(Nc4ccc(F)c(Cl)c4)ncnc3cc2OC)c1
- pIC50 (A549): 4.95
- pIC50 [1]: 4.54
- pIC50 (MCF7): 4.47

SMILES: O=C(/C=C/c1ccc([N+](=O)[O-])cc1)Nc1cc2c(Nc3ccc(F)c(Cl)c3)ncnc2cc1O[C@H]1CCOC1
- pIC50 (A549): 4.92
- pIC50 [1]: 4.64
- pIC50 (MCF7): 4.57
- pIC50 (HeLa): 4.56

SMILES: COc1cc(/C=C/C(=O)Nc2cc3c(Nc4ccc(F)c(Cl)c4)ncnc3cc2O[C@H]2CCOC2)cc(OC)c1O
- pIC50 (A549): 4.57
- pIC50 [1]: 4.58
- pIC50 (MCF7): 4.52
- pIC50 (HeLa): 4.56

SMILES: O=C(/C=C/c1cc(Br)c(O)c(Br)c1)Nc1cc2c(Nc3ccc(F)c(Cl)c3)ncnc2cc1O[C@H]1CCOC1
- pIC50 (A549): 4.54
- pIC50 [1]: 4.59
- pIC50 (MCF7): 4.51
- pIC50 (HeLa): 4.56

- pIC50 [2]: 8.04
- pIC50 [3]: 6.05
SMILES: COc1ccc(/C=C/C(=O)Nc2cc3c(Nc4ccc(F)c(Cl)c4)ncnc3cc2O[C@H]2CCOC2)cc1
- pIC50 (A549): 5.52
- pIC50 [1]: 5.65
- pIC50 (MCF7): 5.29
- pIC50 (HeLa): 4.46

SMILES: N#Cc1ccc(/C=C/C(=O)Nc2cc3c(Nc4ccc(F)c(Cl)c4)ncnc3cc2O[C@H]2CCOC2)cc1
- IC50 (A549): Not Active
- pIC50 [1]: 4.44
- pIC50 (MCF7): 5.01

SMILES: O=C(/C=C/c1ccccc1[N+](=O)[O-])Nc1cc2c(Nc3ccc(F)c(Cl)c3)ncnc2cc1O[C@H]1CCOC1
- pIC50 (A549): 5.05
- pIC50 [1]: 5.11
- pIC50 (MCF7): 4.55
- pIC50 (HeLa): 4.53

SMILES: COc1cc2ncnc(Nc3ccc(F)c(Cl)c3)c2cc1NC(=O)/C=C/c1ccc(C#N)cc1
- IC50 (A549): Not Active
- IC50 [1]: Not Active
- IC50 (MCF7): Not Active

SMILES: O=C(/C=C/c1cccc(Cl)c1Cl)Nc1cc2c(Nc3ccc(F)c(Cl)c3)ncnc2cc1O[C@H]1CCOC1
- pIC50 (A549): 4.63
- pIC50 [1]: 4.56
- pIC50 (MCF7): 4.52
- pIC50 (HeLa): 4.52

SMILES: COc1cc2ncnc(Nc3ccc(F)c(Cl)c3)c2cc1NC(=O)/C=C/c1cc(OC)c(OC)c(OC)c1
- IC50 (A549): Not Active
- pIC50 [1]: 4.42
- IC50 (MCF7): Not Active

SMILES: COc1ccc(OC)c(/C=C/C(=O)Nc2cc3c(Nc4ccc(F)c(Cl)c4)ncnc3cc2O[C@H]2CCOC2)c1
- pIC50 (A549): 5.14
- pIC50 [1]: 5.06
- pIC50 (MCF7): 4.44
- pIC50 (HeLa): 4.57

SMILES: O=C(/C=C/c1ccc(F)cc1Cl)Nc1cc2c(Nc3ccc(F)c(Cl)c3)ncnc2cc1O[C@H]1CCOC1
- pIC50 (A549): 5.28
- pIC50 [1]: 5.15
- pIC50 (MCF7): 4.58
- pIC50 (HeLa): 4.43

SMILES: COc1cc(/C=C/C(=O)Nc2cc3c(Nc4ccc(F)c(Cl)c4)ncnc3cc2O[C@H]2CCOC2)cc(OC)c1OC
- pIC50 (A549): 5.38
- pIC50 [1]: 4.69
- pIC50 (MCF7): 4.55
- pIC50 (HeLa): 4.61

SMILES: CN(C)C/C=C/C(=O)Nc1cc2c(Nc3ccc(F)c(Cl)c3)ncnc2cc1O[C@H]1CCOC1 [AFATINIB]
- pIC50 (A549): 7.30
- pIC50 [1]: 5.39
- pIC50 (MCF7): 5.23
- pIC50 (HeLa): 5.17
- pIC50 [4]: 9.30
